Laboratory results: ChEMBL document CHEMBL3877303 (J Med Chem, 2017)
The source made the active and inactive calls. The rule behind the calls is not given here.

Experiments:
[1] = target: T1, Discoidin domain-containing receptor 2 (Homo sapiens) (UniProt Q16832); assay: Inhibition of recombinant His-tagged human DDR2 cytoplasmic domain expressed in baculovirus expression system assessed as residual activity at 1 uM by KINOMEscan binding assay relative to control
T1 sequence (whole entry): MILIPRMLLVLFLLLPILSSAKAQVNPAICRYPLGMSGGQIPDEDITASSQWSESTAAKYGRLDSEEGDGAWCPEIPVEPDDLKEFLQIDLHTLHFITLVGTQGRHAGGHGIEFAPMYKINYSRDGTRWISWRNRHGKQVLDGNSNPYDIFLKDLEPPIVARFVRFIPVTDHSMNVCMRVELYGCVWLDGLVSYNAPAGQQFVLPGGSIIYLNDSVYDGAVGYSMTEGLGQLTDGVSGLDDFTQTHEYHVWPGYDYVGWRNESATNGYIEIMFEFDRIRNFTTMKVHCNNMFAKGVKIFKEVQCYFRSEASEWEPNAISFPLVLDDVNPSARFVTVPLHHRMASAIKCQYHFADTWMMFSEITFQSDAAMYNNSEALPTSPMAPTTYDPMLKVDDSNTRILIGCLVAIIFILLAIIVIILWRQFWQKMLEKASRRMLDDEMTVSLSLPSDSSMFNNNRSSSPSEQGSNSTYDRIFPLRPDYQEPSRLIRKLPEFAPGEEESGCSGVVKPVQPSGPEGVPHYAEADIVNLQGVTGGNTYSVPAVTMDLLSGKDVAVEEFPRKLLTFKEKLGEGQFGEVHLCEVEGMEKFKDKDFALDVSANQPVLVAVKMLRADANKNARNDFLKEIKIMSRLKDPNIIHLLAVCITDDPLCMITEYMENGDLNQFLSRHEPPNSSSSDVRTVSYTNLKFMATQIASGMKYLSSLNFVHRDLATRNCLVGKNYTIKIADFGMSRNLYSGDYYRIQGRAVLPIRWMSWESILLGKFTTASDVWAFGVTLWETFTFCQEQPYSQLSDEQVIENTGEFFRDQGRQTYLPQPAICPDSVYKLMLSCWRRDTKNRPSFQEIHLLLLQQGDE

GIST882 = assay: Induction of apoptosis in human GIST882 cells assessed as increase in cleaved caspase-3 level at 0.1 to 3 uM by Western blot analysis; assay type: functional, cell-based
Summary of the method: (§1)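 Cells were treated with DMSO or serially diluted compound for the indicated periods. They were washed in ice-cold PBS and lysed in RIPA buffer with protease/phosphatase inhibitors, and protein was quantified by BCA. Lysates were resolved by SDS-PAGE, transferred to PVDF and blocked in 5% milk/TBST. Blots were probed for PARP and caspase-3, with β-actin as loading control, and detected by ECL.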

[2] = target: T2, Mast/stem cell growth factor receptor Kit (Homo sapiens, UniProt P10721); assay: Inhibition of c-KIT mediated signaling pathways assessed as reduction in S6K phosphorylation at T389 in human GIST882 cells at 0.03 to 10 uM measured after 2 hrs by immunoblotting; assay type: cell-based
Summary of the method: (§2)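 After an ice-cold PBS wash, cells were lysed in RIPA buffer (50 mM Tris pH 8.0) with protease and phosphatase inhibitors, and protein was quantified by BCA. Lysates were run on SDS-PAGE, transferred to PVDF and blocked in 5% milk/TBST. Phospho- and total proteins were probed by immunoblot with ECL detection; β-actin served as loading control.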

[3] = system: Mast/stem cell growth factor receptor Kit (Homo sapiens), P10721 [L576P]; assay: Inhibition of Tel-fused c-KIT L576P mutant (unknown origin) expressed in BAF3 cells assessed as growth inhibition measured after 72 hrs by CellTiter-Glo or CCK8 assay; assay type: cell-based
Summary of the method: (§3)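 BaF3 lines were made by retroviral transduction with kinase-fusion MSCV vectors packaged in HEK293T cells. Cells were selected with puromycin for 48 h, then selected again without IL-3 so growth depends on the introduced kinase. […] They were seeded at 1 to 2.5×10^4 cells/mL with compound dilutions and incubated 72 h. Viability was read by CellTiter-Glo luminescence or CCK-8 absorbance (450/655 nm), normalized to DMSO control; GI50 was curve-fitted from triplicate tests.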

[4] = target: Epithelial discoidin domain-containing receptor 1 (Homo sapiens, UniProt Q08345); details: BaF3
[5] = target: T3, Macrophage colony-stimulating factor 1 receptor (Homo sapiens, UniProt P07333); assay: Inhibition of recombinant His-tagged human CSF1R cytoplasmic domain expressed in baculovirus expression system assessed as residual activity at 1 uM measured after 1 hr by FRET based Z'Lyte assay relative to control
KU812 cell line = assay: Induction of apoptosis in human KU812 cells assessed as cleavage of PARP at 0.1 to 3 uM by Western blot analysis; assay type: functional, cell-based
Summary of the method: as §1

[6] = Antiproliferative activity against human MEG01 cells measured after 72 hrs by CellTiter-Glo or CCK8 assay; assay type: functional; details: MEG-01, 72 h
[7] = Anticancer activity against human GISTT1 cells xenografted in nu/nu mouse assessed as tumor weight at 25 mg/kg, po administered daily via oral gavage measured 21 days post compound treatment (reference value: 2.86 g)
BaF3 = assay: Inhibition of BCR/ABL p210 fusion protein T315I mutant (unknown origin) expressed in BAF3 cells assessed as growth inhibition measured after 72 hrs by CellTiter-Glo or CCK8 assay; assay type: cell-based; details: Homo sapiens
Summary of the method: as §3

GISTT1 = assay: Anticancer activity against human GISTT1 cells xenografted in nu/nu mouse assessed as tumor growth inhibition administered daily via oral gavage measured 21 days post compound treatment
[8] = target: T3, Macrophage colony-stimulating factor 1 receptor; assay: Inhibition of recombinant His-tagged human CSF1R cytoplasmic domain expressed in baculovirus expression system measured after 1 hr by FRET based Z'Lyte assay
Summary of the method: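 Z'-LYTE FRET biochemical kinase assay run by Invitrogen on selected kinases identified from binding profiling; IC50 from dose-response.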

MEG-01 = assay: Induction of apoptosis in human MEG01 cells assessed as increase in cleaved caspase-3 level at 0.1 to 3 uM by Western blot analysis; assay type: functional, cell-based
[9] = target: T2, Mast/stem cell growth factor receptor Kit; assay: Inhibition of c-KIT autophosphorylation at Y823 in human GIST882 cells at 0.01 to 3 uM measured after 2 hrs by immunoblotting; assay type: cell-based
Summary of the method: as §2

[10] = target: T2, Mast/stem cell growth factor receptor Kit; details: 1 uM
[11] = target: T2, Mast/stem cell growth factor receptor Kit; details: GISTT1, 1 uM
[12] = target: T2, Mast/stem cell growth factor receptor Kit; details: GISTT1, 1 uM; remark: listed apart in the source
[13] = target: T2, Mast/stem cell growth factor receptor Kit; details: 1 uM; remark: listed apart in the source

T2 sequence (P10721 whole entry): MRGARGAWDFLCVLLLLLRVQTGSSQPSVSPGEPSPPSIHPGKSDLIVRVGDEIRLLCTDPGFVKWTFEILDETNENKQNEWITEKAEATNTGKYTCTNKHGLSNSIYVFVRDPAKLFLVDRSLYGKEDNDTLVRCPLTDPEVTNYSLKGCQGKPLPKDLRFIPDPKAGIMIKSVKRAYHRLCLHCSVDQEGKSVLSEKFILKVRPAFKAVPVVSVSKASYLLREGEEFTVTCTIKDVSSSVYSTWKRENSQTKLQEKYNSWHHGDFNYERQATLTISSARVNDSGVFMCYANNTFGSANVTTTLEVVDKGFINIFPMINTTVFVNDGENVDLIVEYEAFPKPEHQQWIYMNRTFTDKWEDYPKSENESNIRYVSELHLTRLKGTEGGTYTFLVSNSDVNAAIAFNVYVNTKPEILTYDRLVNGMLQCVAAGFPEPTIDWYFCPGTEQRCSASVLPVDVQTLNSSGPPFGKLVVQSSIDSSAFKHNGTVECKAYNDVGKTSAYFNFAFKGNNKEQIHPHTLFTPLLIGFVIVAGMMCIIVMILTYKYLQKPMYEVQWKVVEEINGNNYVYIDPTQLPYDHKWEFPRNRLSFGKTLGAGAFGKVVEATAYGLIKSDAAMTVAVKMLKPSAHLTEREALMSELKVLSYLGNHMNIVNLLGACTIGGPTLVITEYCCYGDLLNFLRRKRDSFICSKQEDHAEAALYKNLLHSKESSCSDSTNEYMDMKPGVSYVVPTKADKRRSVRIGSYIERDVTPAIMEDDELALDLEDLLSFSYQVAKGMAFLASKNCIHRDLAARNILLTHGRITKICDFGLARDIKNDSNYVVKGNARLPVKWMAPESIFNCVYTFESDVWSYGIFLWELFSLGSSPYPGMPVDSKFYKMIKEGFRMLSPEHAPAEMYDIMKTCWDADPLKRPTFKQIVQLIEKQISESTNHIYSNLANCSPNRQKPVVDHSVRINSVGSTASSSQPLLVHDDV
T3 sequence (P07333 whole entry, the tested form may be a part): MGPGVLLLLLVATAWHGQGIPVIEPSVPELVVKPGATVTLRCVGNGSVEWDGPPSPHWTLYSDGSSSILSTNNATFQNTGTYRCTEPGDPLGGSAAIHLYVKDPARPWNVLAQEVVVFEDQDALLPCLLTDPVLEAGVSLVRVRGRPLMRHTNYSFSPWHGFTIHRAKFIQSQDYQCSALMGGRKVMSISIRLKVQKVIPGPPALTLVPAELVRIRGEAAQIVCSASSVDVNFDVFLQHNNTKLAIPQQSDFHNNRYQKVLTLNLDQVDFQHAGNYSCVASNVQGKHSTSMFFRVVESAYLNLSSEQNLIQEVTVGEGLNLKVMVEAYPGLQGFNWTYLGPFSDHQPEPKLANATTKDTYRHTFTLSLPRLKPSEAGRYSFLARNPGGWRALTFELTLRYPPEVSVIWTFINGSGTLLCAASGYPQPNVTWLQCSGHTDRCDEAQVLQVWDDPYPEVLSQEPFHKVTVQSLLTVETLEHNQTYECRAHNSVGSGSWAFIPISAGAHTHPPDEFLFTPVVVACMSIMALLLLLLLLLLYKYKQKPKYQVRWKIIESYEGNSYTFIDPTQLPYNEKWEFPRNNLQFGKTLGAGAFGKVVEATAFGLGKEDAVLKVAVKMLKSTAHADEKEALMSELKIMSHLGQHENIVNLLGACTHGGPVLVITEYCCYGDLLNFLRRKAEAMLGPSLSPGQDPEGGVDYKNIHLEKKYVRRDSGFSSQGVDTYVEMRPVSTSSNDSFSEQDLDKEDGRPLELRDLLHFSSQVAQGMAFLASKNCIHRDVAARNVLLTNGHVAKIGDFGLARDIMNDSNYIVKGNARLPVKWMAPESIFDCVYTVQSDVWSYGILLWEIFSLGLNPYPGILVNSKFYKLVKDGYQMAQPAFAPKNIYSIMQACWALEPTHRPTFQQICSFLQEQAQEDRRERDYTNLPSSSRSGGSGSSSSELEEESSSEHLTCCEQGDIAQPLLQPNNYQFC
Mast/stem cell growth factor receptor Kit (Homo sapiens), P10721 [L576P], sequence (P10721 whole entry L576P, the tested form may be a part): as the sequence (P10721 whole entry) above, with L576P counted along it
Epithelial discoidin domain-containing receptor 1, sequence (Q08345 whole entry, the tested form may be a part): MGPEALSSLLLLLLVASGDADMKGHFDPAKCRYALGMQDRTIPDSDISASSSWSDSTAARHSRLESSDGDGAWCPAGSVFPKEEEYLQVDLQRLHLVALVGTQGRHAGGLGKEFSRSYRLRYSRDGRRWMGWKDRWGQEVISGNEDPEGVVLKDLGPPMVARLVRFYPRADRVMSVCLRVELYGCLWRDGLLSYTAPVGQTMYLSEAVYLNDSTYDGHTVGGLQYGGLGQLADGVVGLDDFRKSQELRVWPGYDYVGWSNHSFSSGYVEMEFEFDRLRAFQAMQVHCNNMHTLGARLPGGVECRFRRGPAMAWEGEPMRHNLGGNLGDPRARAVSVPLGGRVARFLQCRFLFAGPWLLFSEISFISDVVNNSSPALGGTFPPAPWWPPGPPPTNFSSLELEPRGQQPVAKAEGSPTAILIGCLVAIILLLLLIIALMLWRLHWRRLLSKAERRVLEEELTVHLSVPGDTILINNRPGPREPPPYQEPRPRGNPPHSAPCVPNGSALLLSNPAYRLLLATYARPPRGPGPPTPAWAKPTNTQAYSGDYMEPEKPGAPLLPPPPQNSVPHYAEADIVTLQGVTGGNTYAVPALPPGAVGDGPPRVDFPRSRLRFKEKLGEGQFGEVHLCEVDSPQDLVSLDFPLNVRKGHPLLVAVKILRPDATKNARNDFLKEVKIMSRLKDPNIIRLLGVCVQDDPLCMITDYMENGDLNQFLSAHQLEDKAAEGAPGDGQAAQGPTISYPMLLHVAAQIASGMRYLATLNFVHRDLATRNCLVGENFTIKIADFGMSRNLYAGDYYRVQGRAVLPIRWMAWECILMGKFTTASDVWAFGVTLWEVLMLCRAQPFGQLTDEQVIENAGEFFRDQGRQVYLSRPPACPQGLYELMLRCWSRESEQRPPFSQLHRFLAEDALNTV

Activity [1]	inhibition [2]	GI50 [3]	GI50 [4]	Activity [5]	GI50 (BaF3)	IC50 [8]	inhibition [9]	inhibition [10]	inhibition [11]	inhibition [12]	inhibition [13]	SMILES	Activity (GIST882)	Activity (KU812 cell line)	GI50 [6]	Activity [7]	TGI (GISTT1)	Activity (MEG-01)
0.65%	Active	221 nM	9.77 µM	0.3%	> 10 µM	227 nM	Active					Cc1ccc(C(=O)N2CCC(Oc3cc(NC(=O)c4ccc(CN5CCN(C)CC5)c(C(F)(F)F)c4)ccc3C)CC2)cn1	Active	Active	20 nM	2.2 g	Dose-dependent effect	Active
								Active	Active	Active	Active	Cc1ccc(NC(=O)c2ccc(CN3CCN(C)CC3)cc2)cc1Nc1nccc(-c2cccnc2)n1 [IMATINIB]						
